Source: ChEMBL document CHEMBL1926569, “Novel (E)-1-(4-methyl-2-(alkylamino)thiazol-5-yl)-3-arylprop-2-en-1-ones as potent antimicrobial agents” (2011)
≈ marks a conversion by molar mass, not a printed value.

Legend:
Talaromyces funiculosus [1] = assay: Ratio of bifonazole to compound for Penicillium funiculosum ATCC 36839; format: functional
Salmonella typhimurium [2] = assay: Antibacterial activity against Salmonella Typhimurium ATCC 13311 after 24 hrs by microdilution method; format: functional, Salmonella enterica subsp. enterica serovar Typhimurium; settings: Salmonella enterica, ATCC 13311, 24 h
Method in brief: (§1)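 Broth microdilution in 96-well plates. Bacterial suspensions were adjusted in sterile saline to 1.0 × 10⁵ CFU/ml, prepared daily and kept at 4 °C. Compound was added to LB broth with 1.0 × 10⁴ CFU per well and shaken at 160 rpm for 24 h at […] (so in the source). MIC is the lowest concentration with no visible growth under a binocular microscope. OD655 was also read. Duplicate, repeated three times.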

Aspergillus flavus [3] = assay: Antifungal activity against Aspergillus flavus ATCC 9643 incubated for 72 hrs followed by serial sub-cultivation for 72 hrs by serial dilution technique; format: functional; settings: ATCC 9643, 72 h
Method in brief: (§2)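 MFC: material from 72 h malt broth microdilution wells was serially sub-cultured into fresh broth plates and incubated a further 72 h at 28 °C. Fungicidal concentration is taken from growth after sub-culture. Duplicate, repeated three times.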

Candida albicans [4] = assay: Ratio of bifonazole to compound for Candida albicans isolated from human; format: functional
Pseudomonas aeruginosa [5] = assay: Ratio of ampicillin MIC to compound MIC for Pseudomonas aeruginosa ATCC 27853; format: functional
Aspergillus niger [6] = assay: Antifungal activity against Aspergillus niger ATCC 6275 after 72 hrs by serial dilution technique; format: functional; settings: ATCC 6275, 72 h
Method in brief: (§3)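 Modified microdilution in 96-well plates. Fungi were kept on malt agar at 4 °C. Spores were washed off in sterile 0.85% saline with 0.1% Tween 80. Compounds were dissolved at 1 mg/ml in 5% DMSO with 0.1% Tween 80 and added to malt broth with inoculum. Plates were shaken at 160 rpm for 72 h at 28 °C. Duplicate, repeated three times.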

Micrococcus flavus [7] = assay: Antibacterial activity against Micrococcus flavus ATCC 10240 incubated for 24 hrs followed by serial sub-cultivation for 24 hrs by microdilution; format: functional; settings: ATCC 10240, 24 h
Method in brief: (§4)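 MBC: after the 24 h LB broth microdilution (1.0 × 10⁴ CFU per well, 160 rpm), wells were serially sub-cultured into fresh broth plates and incubated a further 24 h. MBC is the lowest concentration with no visible growth, taken as 99.5% killing of the original inoculum. Duplicate, repeated three times.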

Penicillium ochrochloron [8] = assay: Ratio of bifonazole to compound for Penicillium ochrochloron ATCC 9112; format: functional
Aspergillus flavus [9] = assay: Antifungal activity against Aspergillus flavus ATCC 9643 after 72 hrs by serial dilution technique; format: functional; settings: ATCC 9643, 72 h; method in brief: as §3
Candida albicans [10] = assay: Ratio of ketoconazole to compound for Candida albicans isolated from human; format: functional
Bacillus cereus [11] = assay: Antibacterial activity against clinical isolate of Bacillus cereus incubated for 24 hrs followed by serial sub-cultivation for 24 hrs by microdilution; format: functional; method in brief: as §4
Pseudomonas aeruginosa [12] = assay: Antibacterial activity against Pseudomonas aeruginosa ATCC 27853 incubated for 24 hrs followed by serial sub-cultivation for 24 hrs by microdilution; format: functional; settings: ATCC 27853, 24 h; method in brief: as §4
Candida albicans [13] = assay: Antifungal activity against Candida albicans isolated from human incubated for 72 hrs followed by serial sub-cultivation for 72 hrs by serial dilution technique; format: functional; method in brief: as §2
Candida albicans [14] = assay: Antifungal activity against Candida albicans isolated from human after 72 hrs by serial dilution technique; format: functional; method in brief: as §3
Aspergillus ochraceus [15] = assay: Ratio of ketoconazole to compound for Aspergillus ochraceus ATCC 12066; format: functional
Trichoderma viride [16] = assay: Ratio of bifonazole to compound for Trichoderma viride IAM 5061; format: functional
Aspergillus ochraceus [17] = assay: Antifungal activity against Aspergillus ochraceus after 72 hrs by serial dilution technique
Trichoderma viride [18] = assay: Antifungal activity against Trichoderma viride IAM 5061 after 72 hrs by serial dilution technique; format: functional; settings: IAM 5061, 72 h; method in brief: as §3
Aspergillus ochraceus [19] = assay: Antifungal activity against Aspergillus ochraceus ATCC 12066 after 72 hrs by serial dilution technique; format: functional; settings: ATCC 12066, 72 h; method in brief: as §3
Listeria monocytogenes [20] = assay: Antibacterial activity against Listeria monocytogenes NCTC 7973 after 24 hrs by microdilution method; format: functional; settings: NCTC 7973, 24 h; method in brief: as §1
Micrococcus flavus [21] = assay: Antibacterial activity against Micrococcus flavus ATCC 10240 after 24 hrs by microdilution method; format: functional; settings: ATCC 10240, 24 h; method in brief: as §1
Bacillus cereus [22] = assay: Antibacterial activity against clinical isolate of Bacillus cereus after 24 hrs by microdilution method; format: functional; method in brief: as §1
Aspergillus ochraceus [23] = assay: Ratio of bifonazole to compound for Aspergillus ochraceus ATCC 12066; format: functional
Enterococcus faecalis [24] = assay: Antibacterial activity against Enterococcus faecalis isolated from human after 24 hrs by microdilution method; format: functional; method in brief: as §1
Salmonella typhimurium [25] = assay: Antibacterial activity against Salmonella Typhimurium ATCC 13311 incubated for 24 hrs followed by serial sub-cultivation for 24 hrs by microdilution; format: functional, Salmonella enterica subsp. enterica serovar Typhimurium; settings: Salmonella enterica, ATCC 13311, 24 h; method in brief: as §4
Escherichia coli [26] = assay: Antibacterial activity against Escherichia coli ATCC 35210 incubated for 24 hrs followed by serial sub-cultivation for 24 hrs by microdilution; format: functional; settings: ATCC 35210, 24 h; method in brief: as §4
Enterococcus faecalis [27] = assay: Antibacterial activity against Enterococcus faecalis isolated from human incubated for 24 hrs followed by serial sub-cultivation for 24 hrs by microdilution; format: functional; method in brief: as §4
Talaromyces funiculosus [28] = assay: Antifungal activity against Penicillium funiculosum ATCC 36839 after 72 hrs by serial dilution technique; format: functional; settings: ATCC 36839, 72 h; method in brief: as §3
Penicillium ochrochloron [29] = assay: Antifungal activity against Penicillium ochrochloron ATCC 9112 incubated for 72 hrs followed by serial sub-cultivation for 72 hrs by serial dilution technique; format: functional; settings: ATCC 9112, 72 h; method in brief: as §2
Staphylococcus aureus [30] = assay: Antibacterial activity against Staphylococcus aureus ATCC 6538 after 24 hrs by microdilution method; format: functional; settings: ATCC 6538, 24 h; method in brief: as §1
Aspergillus ochraceus [31] = assay: Antifungal activity against Aspergillus ochraceus ATCC 12066 incubated for 72 hrs followed by serial sub-cultivation for 72 hrs by serial dilution technique; format: functional; settings: ATCC 12066, 72 h; method in brief: as §2
Staphylococcus aureus [32] = assay: Antibacterial activity against Staphylococcus aureus ATCC 6538 incubated for 24 hrs followed by serial sub-cultivation for 24 hrs by microdilution method; format: functional; settings: ATCC 6538, 24 h; method in brief: as §4
Aspergillus fumigatus [33] = assay: Antifungal activity against Aspergillus fumigatus isolated from human incubated for 72 hrs followed by serial sub-cultivation for 72 hrs by serial dilution technique; format: functional; method in brief: as §2
Aspergillus niger [34] = assay: Antifungal activity against Aspergillus niger ATCC 6275 incubated for 72 hrs followed by serial sub-cultivation for 72 hrs by serial dilution technique; format: functional; settings: ATCC 6275, 72 h; method in brief: as §2
Penicillium ochrochloron [35] = assay: Antifungal activity against Penicillium ochrochloron ATCC 9112 after 72 hrs by serial dilution technique; format: functional; settings: ATCC 9112, 72 h; method in brief: as §3
Trichoderma viride [36] = assay: Antifungal activity against Trichoderma viride IAM 5061 incubated for 72 hrs followed by serial sub-cultivation for 72 hrs by serial dilution technique; format: functional; settings: IAM 5061, 72 h; method in brief: as §2
Penicillium ochrochloron [37] = assay: Ratio of ketoconazole to compound for Penicillium ochrochloron ATCC 9112; format: functional
Pseudomonas aeruginosa [38] = assay: Antibacterial activity against Pseudomonas aeruginosa ATCC 27853 after 24 hrs by microdilution method; format: functional; settings: ATCC 27853, 24 h; method in brief: as §1
Escherichia coli [39] = assay: Antibacterial activity against Escherichia coli ATCC 35210 after 24 hrs by microdilution method; format: functional; settings: ATCC 35210, 24 h; method in brief: as §1
Aspergillus fumigatus [40] = assay: Ratio of ketoconazole to compound for Aspergillus fumigatus isolated from human; format: functional
Aspergillus niger [41] = assay: Ratio of bifonazole to compound for Aspergillus niger ATCC 6275; format: functional
Listeria monocytogenes [42] = assay: Antibacterial activity against Listeria monocytogenes NCTC 7973 incubated for 24 hrs followed by serial sub-cultivation for 24 hrs by microdilution; format: functional; settings: NCTC 7973, 24 h; method in brief: as §4
Talaromyces funiculosus [43] = assay: Antifungal activity against Penicillium funiculosum ATCC 36839 incubated for 72 hrs followed by serial sub-cultivation for 72 hrs by serial dilution technique; format: functional; settings: ATCC 36839, 72 h; method in brief: as §2

CCNc1nc(C)c(C(=O)/C=C/c2ccc([N+](=O)[O-])cc2)s1
Ratio (Talaromyces funiculosus [1]): 10 | MIC (Salmonella typhimurium [2]): 47.3 µM (≈ 15 µg/mL) | MFC (Aspergillus flavus [3]): 78.8 µM (≈ 25 µg/mL) | Ratio (Candida albicans [4]): 10 | Ratio (Pseudomonas aeruginosa [5]): 10 | MIC (Aspergillus niger [6]): 47.3 µM (≈ 15 µg/mL) | MBC (Micrococcus flavus [7]): 94.6 µM (≈ 30 µg/mL) | Ratio (Penicillium ochrochloron [8]): 10 | MIC (Aspergillus flavus [9]): 63.1 µM (≈ 20 µg/mL) | Ratio (Candida albicans [10]): 10 | MBC (Bacillus cereus [11]): 94.6 µM (≈ 30 µg/mL) | MBC (Pseudomonas aeruginosa [12]): 63.1 µM (≈ 20 µg/mL) | MFC (Candida albicans [13]): 63.1 µM (≈ 20 µg/mL) | MIC (Candida albicans [14]): 31.5 µM (≈ 10 µg/mL) | Ratio (Aspergillus ochraceus [15]): 10 | Ratio (Trichoderma viride [16]): 10 | MIC (Aspergillus ochraceus [17]): 47.3 µM (≈ 15 µg/mL) | MIC (Trichoderma viride [18]): 47.3 µM (≈ 15 µg/mL) | MIC (Aspergillus ochraceus [19]): 63.1 µM (≈ 20 µg/mL) | MIC (Listeria monocytogenes [20]): 94.6 µM (≈ 30 µg/mL) | MIC (Micrococcus flavus [21]): 94.6 µM (≈ 30 µg/mL) | MIC (Bacillus cereus [22]): 63.1 µM (≈ 20 µg/mL) | Ratio (Aspergillus ochraceus [23]): 10 | MIC (Enterococcus faecalis [24]): 47.3 µM (≈ 15 µg/mL) | MBC (Salmonella typhimurium [25]): 63.1 µM (≈ 20 µg/mL) | MBC (Escherichia coli [26]): 94.6 µM (≈ 30 µg/mL) | MBC (Enterococcus faecalis [27]): 63.1 µM (≈ 20 µg/mL) | MIC (Talaromyces funiculosus [28]): 31.5 µM (≈ 10 µg/mL) | MFC (Penicillium ochrochloron [29]): 78.8 µM (≈ 25 µg/mL) | MIC (Staphylococcus aureus [30]): 94.6 µM (≈ 30 µg/mL) | MFC (Aspergillus ochraceus [31]): 78.8 µM (≈ 25 µg/mL) | MBC (Staphylococcus aureus [32]): 94.6 µM (≈ 30 µg/mL) | MFC (Aspergillus fumigatus [33]): 63.1 µM (≈ 20 µg/mL) | MFC (Aspergillus niger [34]): 63.1 µM (≈ 20 µg/mL) | MIC (Penicillium ochrochloron [35]): 63.1 µM (≈ 20 µg/mL) | MFC (Trichoderma viride [36]): 63.1 µM (≈ 20 µg/mL) | Ratio (Penicillium ochrochloron [37]): 10 | MIC (Pseudomonas aeruginosa [38]): 47.3 µM (≈ 15 µg/mL) | MIC (Escherichia coli [39]): 94.6 µM (≈ 30 µg/mL) | Ratio (Aspergillus fumigatus [40]): 10 | Ratio (Aspergillus niger [41]): 10 | MBC (Listeria monocytogenes [42]): 94.6 µM (≈ 30 µg/mL) | MFC (Talaromyces funiculosus [43]): 63.1 µM (≈ 20 µg/mL)
